Measured values from different studies.
Protocols differ between the studies behind these lines.
CYP2A6: Cytochrome P450 2A6 (CYP2A6, Homo sapiens, UniProt P11509)
Slc6a4: Sodium-dependent serotonin transporter (Slc6a4, Rattus norvegicus, UniProt P31652)

| target | test | system | conditions | quantity | value | SMILES |
| --- | --- | --- | --- | --- | --- | --- |
| ATP-dependent translocase ABCB1 (ABCB1, Homo sapiens, UniProt P08183) | transporter efflux, inhibitor, fluorescence | MDCK-MDR1 |  | EC50 | 11000 nM | COc1cc2c(cc1OC)C(=O)N(CCCCN1C(=O)/C(=N\NC(=S)N(C)C)c3ccccc31)CC2 |
| N-acyl-phosphatidylethanolamine-hydrolyzing phospholipase D (Napepld, Mus musculus, UniProt Q8BH82) | enzyme activity, inhibitor, fluorescence |  |  | Ki | 180 nM | O=C(NCC1CC1)c1cc(N2CC[C@H](O)C2)nc(N2CCC[C@@H](c3ccccc3)C2)n1 |
| Far upstream element-binding protein 2 (KHSRP, Homo sapiens, UniProt Q92945) | binding |  | lysate | Kd | 26 nM | Cc1cc2nc3c(=O)[nH]c(=O)nc-3n(C[C@H](O)[C@H](O)[C@H](O)COP(=O)(O)OP(=O)(O)OC[C@H]3O[C@@H](n4cnc5c(N)ncnc54)[C@H](O)[C@@H]3O)c2cc1C |
| CYP2A6 | enzyme activity, inhibitor |  | 6 min, pH 7.6 | Ki | > 25000 nM | C#Cc1ccccc1-c1cc(=O)c2ccccc2o1 |
| Slc6a4 | ligand displacement, radioligand |  |  | Ki | 212 nM | CN(C)CCN(Cc1ccccc1)Cc1c(F)cccc1Cl |
| 5-hydroxytryptamine receptor 1D (HTR1D, Homo sapiens, UniProt P28221) | cell-free assay, radioligand |  |  | Ki | > 10000 nM | CCCCN1CCC(COC(=O)c2ccc(N)c(OCF)c2)CC1 |
| Bromodomain-containing protein 4, BD2 (BRD4, Homo sapiens, UniProt O60885) | binding |  |  | Kd | 44 nM | CC(=O)N[C@H](C(=O)N1C[C@H](O)C[C@H]1C(=O)NCc1ccc(-c2scnc2C)cc1)C(C)(C)SCCCCCCNC(=O)C[C@@H]1N=C(c2ccc(Cl)cc2)c2c(sc(C)c2C)-n2c(C)nnc21 |
| CYP2A6 | enzyme activity, inhibitor |  | 6 min, pH 7.6 | Ki | > 25000 nM | O=c1cc(-c2ccccc2)oc2c1ccc1ccccc12 |
| Mu-type opioid receptor (OPRM1, Homo sapiens, UniProt P35372) | cell-free assay, radioligand |  |  | Ki | 3500 nM | OC[C@@]12C[C@@H]1[C@@H](n1cnc3c(NC(C4CCCC4)C4CCCC4)nc(Cl)nc31)[C@H](O)[C@@H]2O |
| CYP2A6 | enzyme activity, inhibitor |  | 6 min, pH 7.6 | Ki | > 25000 nM | C#Cc1ccc(-c2cc(=O)c3ccccc3o2)cc1 |
| Tyrosine-protein kinase Yes (YES1, Homo sapiens, UniProt P07947) | binding, competition with immobilised ligand |  |  | Kd | 310 nM | Cc1cnc(-c2ccc(-c3ccc(NC(=O)Nc4c(F)cc(F)cc4F)cc3F)c3c2C(=O)NC3)[nH]1 |
| Prostaglandin E synthase 3 (Homo sapiens, UniProt Q15185) | binding, MST |  |  | Kd | 1180 nM | COc1cc(C2Oc3c(OC)cccc3C3CC(c4cc(C)ccc4O)=NN32)ccc1O (stereo not shown) |
| Glycogen synthase kinase-3 alpha (GSK3A, Homo sapiens, UniProt P49840) | cell-free assay |  | lysate | Kd | 1750 nM | CCCN1CCN(c2ccc(-c3cncc(Cl)c3N3CCC4(CCNC4=O)CC3)cc2)CC1 |
| Slc6a4 | ligand displacement, radioligand |  |  | Ki | > 20000 nM | c1ccc(-n2nnnc2N2CCNCC2)cc1 |
| CYP2A6 | enzyme activity, inhibitor |  | 6 min, pH 7.6 | Ki | > 25000 nM | C#Cc1cccc(-c2cc(=O)c3ccccc3o2)c1 |
| Bromodomain-containing protein 4, BD1 (BRD4, Homo sapiens, UniProt O60885) | binding, competition with immobilised ligand |  |  | Kd | 6900 nM | Cn1nnc2ccc(NC(=O)c3cccc(C(=O)O)c3)cc21 |
